Experimental data reported in ChEMBL document CHEMBL1146064, “Design, synthesis, and biological evaluation of semicarbazide-sensitive amine oxidase (SSAO) inhibitors with anti-inflammatory activity” (J Med Chem, 2006).

What was measured:
[1] = biological target: T1, Amine oxidase [copper-containing] 3 (Rattus norvegicus, UniProt O08590); assay: Inhibition of SSAO in rat lung
T1 sequence (O08590 whole entry): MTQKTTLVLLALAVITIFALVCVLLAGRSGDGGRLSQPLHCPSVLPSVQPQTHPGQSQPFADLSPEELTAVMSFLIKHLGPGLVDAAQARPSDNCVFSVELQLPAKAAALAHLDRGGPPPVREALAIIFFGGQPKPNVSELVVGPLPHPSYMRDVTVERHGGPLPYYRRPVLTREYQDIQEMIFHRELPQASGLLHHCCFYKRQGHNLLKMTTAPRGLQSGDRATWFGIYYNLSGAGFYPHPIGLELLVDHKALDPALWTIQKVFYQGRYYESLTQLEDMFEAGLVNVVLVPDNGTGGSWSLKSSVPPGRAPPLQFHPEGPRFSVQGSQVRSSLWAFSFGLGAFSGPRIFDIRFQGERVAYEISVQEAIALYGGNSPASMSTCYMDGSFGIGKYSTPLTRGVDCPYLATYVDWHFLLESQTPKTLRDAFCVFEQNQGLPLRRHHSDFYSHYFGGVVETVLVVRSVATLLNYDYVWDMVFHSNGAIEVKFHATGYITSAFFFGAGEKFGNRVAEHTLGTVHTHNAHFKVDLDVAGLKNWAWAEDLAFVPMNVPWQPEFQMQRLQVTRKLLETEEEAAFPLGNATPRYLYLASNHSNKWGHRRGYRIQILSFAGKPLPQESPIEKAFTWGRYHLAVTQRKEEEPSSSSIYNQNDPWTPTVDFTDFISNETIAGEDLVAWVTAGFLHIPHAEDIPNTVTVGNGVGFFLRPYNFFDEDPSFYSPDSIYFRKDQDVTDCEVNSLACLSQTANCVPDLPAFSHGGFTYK
Procedure, shortened: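 Enzyme source is a rat lung homogenate: tissue homogenized 1:20 (w/v) in 10 mM potassium phosphate pH 7.8, then spun at 10000g for 10 min at 4 °C. Reaction stopped with citric acid, toluene/ethyl acetate extract counted by scintillation. IC50 taken from background-corrected dose-response curves (10^-3 to 10^-10 M).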

[2] = biological target: T2, Amine oxidase [flavin-containing] A (Homo sapiens, UniProt P21397); assay: Inhibition of recombinant human MAO-A
T2 sequence (P21397 whole entry): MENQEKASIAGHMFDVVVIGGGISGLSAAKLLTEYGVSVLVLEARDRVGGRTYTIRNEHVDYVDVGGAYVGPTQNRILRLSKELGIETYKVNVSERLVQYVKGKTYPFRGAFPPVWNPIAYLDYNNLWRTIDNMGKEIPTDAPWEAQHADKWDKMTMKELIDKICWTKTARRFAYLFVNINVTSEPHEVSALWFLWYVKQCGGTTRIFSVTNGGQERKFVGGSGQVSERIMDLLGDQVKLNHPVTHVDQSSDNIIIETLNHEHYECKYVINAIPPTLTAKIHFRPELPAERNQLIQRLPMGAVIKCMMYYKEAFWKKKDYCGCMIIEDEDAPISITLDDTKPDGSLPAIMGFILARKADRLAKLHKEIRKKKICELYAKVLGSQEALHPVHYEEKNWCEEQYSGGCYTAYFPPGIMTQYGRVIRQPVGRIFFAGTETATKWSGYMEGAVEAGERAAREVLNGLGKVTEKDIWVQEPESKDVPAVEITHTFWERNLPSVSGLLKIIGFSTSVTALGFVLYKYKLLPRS
Procedure, shortened: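 Recombinant human MAO-A measured with a coupled colorimetric assay. IC50 fitted from inhibition curves over 10^-3 to 10^-10 M inhibitor.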

[3] = Cmax in Sprague-Dawley rat at 5 mg/kg, po; format: ADME, organism-based; parameters: dose 5 mg/kg, route oral; conditions: in vivo
Procedure, shortened: (§1)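 Single oral dose of 5.0 mg/kg given to cannulated female Sprague Dawley rats, then plasma concentrations followed over time. Parameters come from noncompartmental analysis and are reported as mean ± SD (n = 3).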

[4] = AUC in Sprague-Dawley rat at 5 mg/kg, po; format: ADME, organism-based; parameters: dose 5 mg/kg, route oral; conditions: plasma; procedure, shortened: as §1
[5] = Tmax in Sprague-Dawley rat at 5 mg/kg, po; format: ADME, organism-based; parameters: dose 5 mg/kg, route oral; conditions: in vivo; procedure, shortened: as §1
[6] = AUC (infinity) in Sprague-Dawley rat at 5 mg/kg, po; format: ADME, organism-based; parameters: time infinity, dose 5 mg/kg, route oral; conditions: plasma; procedure, shortened: as §1
[7] = Half life in Sprague-Dawley rat at 5 mg/kg, po; format: ADME, organism-based; parameters: dose 5 mg/kg, route oral; conditions: in vivo; procedure, shortened: as §1
[8] = biological target: T3, Amine oxidase [flavin-containing] B (Homo sapiens, UniProt P27338); assay: Inhibition of recombinant human MAO-B
T3 sequence (P27338 whole entry): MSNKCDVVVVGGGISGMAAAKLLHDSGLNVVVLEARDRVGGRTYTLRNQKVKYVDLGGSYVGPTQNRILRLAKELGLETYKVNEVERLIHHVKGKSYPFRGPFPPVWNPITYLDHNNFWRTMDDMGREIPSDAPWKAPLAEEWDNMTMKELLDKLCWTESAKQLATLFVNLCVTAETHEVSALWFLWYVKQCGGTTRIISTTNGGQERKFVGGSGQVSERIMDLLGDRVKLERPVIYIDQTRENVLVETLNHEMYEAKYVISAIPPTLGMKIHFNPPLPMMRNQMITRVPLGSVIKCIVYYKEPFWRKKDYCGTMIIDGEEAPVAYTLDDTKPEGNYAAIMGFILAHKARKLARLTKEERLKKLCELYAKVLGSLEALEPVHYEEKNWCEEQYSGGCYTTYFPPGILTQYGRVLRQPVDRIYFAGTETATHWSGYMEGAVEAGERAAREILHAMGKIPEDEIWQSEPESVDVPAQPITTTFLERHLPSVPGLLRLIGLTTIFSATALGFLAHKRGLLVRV

SMILES	IC50 [1]	further results
C=C(CNNC(C)C)c1ccc(F)cc1	> 1000 nM	–
C=C(CNNC)c1ccc(F)cc1	1.7 nM	–
C=C(CNN)c1ccccc1.Cl	2 nM	IC50 [2]: 1300 nM; Cmax [3]: 366 ng/mL; AUC [4]: 1340 ng·h/mL; Tmax [5]: 30 min; AUC(0-inf) [6]: 3310 ng·h/mL; half-life [7]: 677 min; IC50 [8]: 71 µM
C=C(CNN)c1ccc(F)cc1	6.1 nM	IC50 [2]: 6000 nM
C=C(CNN)c1ccc(Cl)cc1	3 nM	–
C=C(CN(N)Cc1ccccc1)c1ccc(F)cc1	> 1000 nM	–
C=C(CNNCc1ccccc1)c1ccc(F)cc1	> 1000 nM	–
C=C(CNNCC)c1ccc(F)cc1	2.3 nM	–
C=C(CN(C)N)c1ccc(F)cc1	240 nM	–
C=C(CNN)c1ccccc1C	4 nM	IC50 [2]: 2000 nM; IC50 [8]: 90 µM
NNC/C(=C/F)c1ccccc1	5 nM	–
C=C(CN(N)CC)c1ccc(F)cc1	630 nM	–
C=C(CN(N)C(C)C)c1ccc(F)cc1	420 nM	–
